Assay results from different studies.
Target: Serine/threonine-protein kinase haspin (HASPIN, Homo sapiens, UniProt Q8TF76)
One construct used (Q8TF76 1-798): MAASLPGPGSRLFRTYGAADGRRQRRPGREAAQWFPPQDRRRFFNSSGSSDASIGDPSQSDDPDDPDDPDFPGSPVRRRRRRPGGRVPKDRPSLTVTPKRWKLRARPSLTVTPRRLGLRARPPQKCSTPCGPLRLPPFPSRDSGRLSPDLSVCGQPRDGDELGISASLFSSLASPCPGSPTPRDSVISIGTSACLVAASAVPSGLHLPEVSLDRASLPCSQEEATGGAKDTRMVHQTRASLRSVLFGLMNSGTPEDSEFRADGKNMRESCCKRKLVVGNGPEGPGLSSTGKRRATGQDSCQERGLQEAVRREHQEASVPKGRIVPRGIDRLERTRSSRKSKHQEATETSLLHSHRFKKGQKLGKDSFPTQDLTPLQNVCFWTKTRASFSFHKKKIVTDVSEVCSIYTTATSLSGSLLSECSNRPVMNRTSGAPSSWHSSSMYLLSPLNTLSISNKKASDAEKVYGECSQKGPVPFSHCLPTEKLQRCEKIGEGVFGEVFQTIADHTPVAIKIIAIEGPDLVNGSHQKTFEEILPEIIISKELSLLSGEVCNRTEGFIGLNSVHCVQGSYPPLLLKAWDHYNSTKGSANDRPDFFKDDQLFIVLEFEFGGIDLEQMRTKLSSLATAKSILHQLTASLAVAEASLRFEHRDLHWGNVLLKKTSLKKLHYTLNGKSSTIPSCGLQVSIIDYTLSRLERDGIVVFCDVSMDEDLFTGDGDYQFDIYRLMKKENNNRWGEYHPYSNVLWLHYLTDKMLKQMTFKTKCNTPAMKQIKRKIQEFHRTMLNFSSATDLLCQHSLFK

CC/C(=N\NC(=O)NCc1cccc(O)c1)c1ccc(O)c(C)c1O
inhibition (enzyme activity, inhibitor; 0.1 µM): -0.2%

COCCOc1nc(-c2ccc(Cl)nc2)nc2c1CN(C(=O)c1ncn3ccccc13)CC2
remaining binding (cell-free assay, competition with immobilised ligand; 0.1 µM): 100%

COc1cc(-c2cc(-c3ccc(N4CCNCC4)cc3)cnc2C)cc(OC)c1OC
inhibition (enzyme activity, inhibitor; 0.1 µM): 3%

CC(=O)c1c(NS(C)(=O)=O)c2cc(-c3ccc(Cl)cc3)c(-c3ccc(Cl)cc3Cl)nc2n(C)c1=O
remaining binding (cell-free assay, competition with immobilised ligand; 1 µM): 92%

Cc1cc(NC(=O)c2cccc3cc(-c4cccc5[nH]nc(N)c45)ccc23)ccc1F
activity vs control (enzyme activity, inhibitor; 0.1 µM): 111%

Cc1c(C(=O)O)cc(-c2ccc(C3CCNCC3)cc2)c2ccc(-c3ccc(C(F)(F)F)cc3)cc12
remaining binding (cell-free assay, competition with immobilised ligand; 1 µM): 100%

O=C1Nc2ccc(Cl)cc2C1=Cc1cc(Cl)c(O)c(Cl)c1
remaining signal (cell-free assay; 0.5 µM): 8.65%

CC(C)(C)c1nc2c(s1)c1nc(N)ncc1c1ccc(NS(=O)(=O)c3c(F)cccc3F)c(F)c12
remaining activity (enzyme activity, inhibitor, radiometric; 1 µM): 118%

CNC(=O)c1cc(Oc2ccc(NC(=O)Nc3ccc(Cl)c(C(F)(F)F)c3)cc2)ccn1
inhibition (enzyme activity, inhibitor; 10 µM): 10%

CCCOc1ccc([C@H]2[C@H](C(=O)O)[C@@H](c3ccc4c(c3)OCO4)CN2CC(=O)Nc2c(CC)cccc2CC)cc1
remaining binding (cell-free assay, competition with immobilised ligand; 1 µM): 62%

Cn1cnc(Br)c1C1=CN(c2ncnc3[nH]cnc23)CCS1
inhibition (enzyme activity, inhibitor, radiometric; 50 nM): 32.9%

O=C(O)c1ccc2c3c1cccc3c(=O)n1c3ccccc3nc21
remaining activity (enzyme activity, inhibitor; 0.5 µM): 90.9%

Cc1c(NC(=O)c2cc(C(N)=O)nc3cc(F)ccc23)c(C(F)(F)F)nn1Cc1ccc(C(C)(C)C)cc1
remaining binding (cell-free assay, competition with immobilised ligand; 1 µM): 100%

Cc1sc(C(=O)NC2COC2)cc1-n1cc(NC(=O)Nc2c(F)cccc2Cl)cn1
remaining activity (enzyme activity, inhibitor; 10 µM): 92.4%

Cc1ccc(Nc2nccc(N(C)c3ccc4c(C)n(C)nc4c3)n2)cc1S(N)(=O)=O
inhibition (enzyme activity, inhibitor; 0.3 µM): 0%

CCN(CC)CCNC(=O)c1c(C)[nH]c(/C=C2\C(=O)Nc3ccc(Cl)cc32)c1C
remaining activity (enzyme activity, inhibitor; 0.5 µM): 82.9%

Cc1nc(Cc2cccc(C(F)(F)F)c2)sc1-c1ccc(C(N)=O)nc1
remaining binding (cell-free assay, competition with immobilised ligand; 1 µM): 100%

Cc1ccc(NC(=O)c2ccc(C)c(C(F)(F)F)c2)cc1C#Cc1nn(C2CCC(O)CC2)c2ncnc(N)c12 (centres unmarked)
remaining signal (cell-free assay; 10 µM): 93%

N#Cc1ccc(Nc2ccc3[nH]c(=O)[nH]c3c2)c(Cl)c1
remaining binding (cell-free assay, competition with immobilised ligand; 1 µM): 100%

Cc1cnc(NC2CCOCC2)nc1-n1cnc(C(=O)NC(CN)c2cc(F)cc(Cl)c2)c1 (centres unmarked)
remaining activity (enzyme activity, inhibitor, radiometric; 1 µM): 40%

Nc1ncnc2occ(-c3ccc(NC(=O)Nc4cc(C(F)(F)F)ccc4F)cc3)c12
remaining signal (cell-free assay; 20 µM): 43%

CCN(CC)CCNC(=O)c1c(C)[nH]c(/C=C2\C(=O)Nc3ccc(F)cc32)c1C
inhibition (enzyme activity, inhibitor; 0.3 µM): 32%

Cn1cncc1C1=CN(c2ncnc3[nH]cnc23)CCS1
inhibition (enzyme activity, inhibitor, radiometric; 50 nM): 25.6%

O=c1cc(-c2cccc3c2Sc2ccccc2S3)oc(N2CCOCC2)c1
remaining activity (enzyme activity, inhibitor; 0.5 µM): 106%

CN(C)C(=O)Cn1cc(-c2nc([C@@](C)(c3ccc(-c4cnc(N)nc4)cc3)C3CC3)no2)cn1
remaining binding (cell-free assay, competition with immobilised ligand; 1 µM): 100%

O=C(Nc1cnn(-c2csc(C(=O)NC3COC3)c2)c1)Nc1c(F)cccc1Cl
remaining activity (enzyme activity, inhibitor; 5 µM): 111%
